Experiments:
[1] = molecular target: T1, Eukaryotic elongation factor 2 kinase (Homo sapiens) (UniProt O00418); test: Inhibition of EF2K (unknown origin) at 10 uM incubated for 30 mins in presence of [gamma-33P]ATP by multidrop micro reagent based assay relative to control; values are per cent of control
T1 sequence (whole entry): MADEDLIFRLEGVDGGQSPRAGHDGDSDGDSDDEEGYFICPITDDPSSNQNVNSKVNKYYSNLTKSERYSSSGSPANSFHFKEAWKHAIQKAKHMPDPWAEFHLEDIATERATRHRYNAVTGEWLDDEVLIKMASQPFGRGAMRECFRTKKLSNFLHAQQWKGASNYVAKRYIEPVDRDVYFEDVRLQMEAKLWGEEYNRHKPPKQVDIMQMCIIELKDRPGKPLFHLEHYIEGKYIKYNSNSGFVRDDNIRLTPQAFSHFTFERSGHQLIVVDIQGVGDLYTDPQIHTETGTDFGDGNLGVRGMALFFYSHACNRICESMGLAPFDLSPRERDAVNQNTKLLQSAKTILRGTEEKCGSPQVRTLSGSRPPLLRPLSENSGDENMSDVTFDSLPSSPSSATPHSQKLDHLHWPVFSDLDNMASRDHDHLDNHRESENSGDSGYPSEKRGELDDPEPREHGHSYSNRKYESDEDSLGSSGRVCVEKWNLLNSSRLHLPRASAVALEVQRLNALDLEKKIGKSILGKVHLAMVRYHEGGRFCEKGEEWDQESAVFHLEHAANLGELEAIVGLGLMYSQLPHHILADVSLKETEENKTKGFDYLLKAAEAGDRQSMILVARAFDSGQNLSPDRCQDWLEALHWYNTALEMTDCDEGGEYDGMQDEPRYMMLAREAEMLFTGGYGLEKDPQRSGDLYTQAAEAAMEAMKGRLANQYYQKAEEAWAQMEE

[2] = molecular target: Mitogen-activated protein kinase kinase kinase 9 (Homo sapiens) (UniProt P80192); test: Inhibition of MLK1 (unknown origin) at 10 uM incubated for 30 mins in presence of [gamma-33P]ATP by multidrop micro reagent based assay relative to control; values are per cent of control
[3] = molecular target: Serine/threonine-protein kinase pim-1 (Homo sapiens) (UniProt P11309); test: Inhibition of PIM1 (unknown origin) at 10 uM incubated for 30 mins in presence of [gamma-33P]ATP by multidrop micro reagent based assay relative to control; values are per cent of control
[4] = molecular target: Serine/threonine-protein kinase Chk2 (Homo sapiens) (UniProt O96017); test: Inhibition of CHK2 (unknown origin) at 10 uM incubated for 30 mins in presence of [gamma-33P]ATP by multidrop micro reagent based assay relative to control; values are per cent of control
[5] = molecular target: T2, NUAK family SNF1-like kinase 1 (Homo sapiens) (UniProt O60285); test: Inhibition of NUAK1 (unknown origin) at 1 uM incubated for 30 mins in presence of [gamma-33P]ATP by multidrop micro reagent based assay relative to control
T2 sequence (whole entry): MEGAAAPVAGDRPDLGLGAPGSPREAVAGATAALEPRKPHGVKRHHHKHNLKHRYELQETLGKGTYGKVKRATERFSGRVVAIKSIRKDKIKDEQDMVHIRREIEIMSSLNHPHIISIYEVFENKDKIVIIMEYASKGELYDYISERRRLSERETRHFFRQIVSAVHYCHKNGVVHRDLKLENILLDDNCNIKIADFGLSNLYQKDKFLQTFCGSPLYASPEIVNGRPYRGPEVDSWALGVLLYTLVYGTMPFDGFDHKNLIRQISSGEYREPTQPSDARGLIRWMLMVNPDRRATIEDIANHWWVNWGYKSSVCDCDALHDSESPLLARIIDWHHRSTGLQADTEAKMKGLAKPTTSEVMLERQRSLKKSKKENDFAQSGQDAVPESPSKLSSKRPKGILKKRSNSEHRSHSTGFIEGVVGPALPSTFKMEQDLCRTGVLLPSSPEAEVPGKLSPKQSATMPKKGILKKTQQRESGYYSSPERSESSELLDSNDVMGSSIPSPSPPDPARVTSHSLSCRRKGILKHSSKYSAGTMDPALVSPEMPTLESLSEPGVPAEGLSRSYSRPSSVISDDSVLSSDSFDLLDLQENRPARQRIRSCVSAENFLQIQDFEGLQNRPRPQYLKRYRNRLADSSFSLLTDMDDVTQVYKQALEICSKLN
How it was run: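 Single-concentration screen across a panel of 85 protein kinases. Activity is expressed as a percentage of control incubations run without inhibitor.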

[6] = molecular target: T3, Serine/threonine-protein kinase Sgk1 (Homo sapiens) (UniProt O00141); test: Inhibition of SGK1 (unknown origin) at 1 uM incubated for 30 mins in presence of [gamma-33P]ATP by multidrop micro reagent based assay relative to control; values are per cent of control
T3 sequence (whole entry): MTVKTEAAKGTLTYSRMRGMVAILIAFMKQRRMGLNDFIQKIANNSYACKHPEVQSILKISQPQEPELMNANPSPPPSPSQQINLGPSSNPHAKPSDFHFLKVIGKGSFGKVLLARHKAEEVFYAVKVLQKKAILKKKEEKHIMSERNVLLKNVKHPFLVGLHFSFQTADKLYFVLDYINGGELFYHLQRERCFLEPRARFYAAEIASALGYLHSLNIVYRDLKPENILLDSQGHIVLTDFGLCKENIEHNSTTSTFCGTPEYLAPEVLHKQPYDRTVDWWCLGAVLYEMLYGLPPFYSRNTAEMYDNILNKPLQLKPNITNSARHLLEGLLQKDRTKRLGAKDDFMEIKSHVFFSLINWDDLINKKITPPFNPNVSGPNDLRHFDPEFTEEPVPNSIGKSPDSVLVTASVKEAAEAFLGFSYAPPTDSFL

[7] = molecular target: Casein kinase 2 (Homo sapiens) (UniProt P67870+P68400+P19784+Q8NEV1); test: Inhibition of CK2 (unknown origin) at 1 uM incubated for 30 mins in presence of [gamma-33P]ATP by multidrop micro reagent based assay relative to control; values are per cent of control
[8] = molecular target: Insulin receptor-related protein (Homo sapiens) (UniProt P14616); test: Inhibition of IRR (unknown origin) at 1 uM incubated for 30 mins in presence of [gamma-33P]ATP by multidrop micro reagent based assay relative to control
Sequence of Insulin receptor-related protein (Homo sapiens) (P14616 27-742 limits assumed): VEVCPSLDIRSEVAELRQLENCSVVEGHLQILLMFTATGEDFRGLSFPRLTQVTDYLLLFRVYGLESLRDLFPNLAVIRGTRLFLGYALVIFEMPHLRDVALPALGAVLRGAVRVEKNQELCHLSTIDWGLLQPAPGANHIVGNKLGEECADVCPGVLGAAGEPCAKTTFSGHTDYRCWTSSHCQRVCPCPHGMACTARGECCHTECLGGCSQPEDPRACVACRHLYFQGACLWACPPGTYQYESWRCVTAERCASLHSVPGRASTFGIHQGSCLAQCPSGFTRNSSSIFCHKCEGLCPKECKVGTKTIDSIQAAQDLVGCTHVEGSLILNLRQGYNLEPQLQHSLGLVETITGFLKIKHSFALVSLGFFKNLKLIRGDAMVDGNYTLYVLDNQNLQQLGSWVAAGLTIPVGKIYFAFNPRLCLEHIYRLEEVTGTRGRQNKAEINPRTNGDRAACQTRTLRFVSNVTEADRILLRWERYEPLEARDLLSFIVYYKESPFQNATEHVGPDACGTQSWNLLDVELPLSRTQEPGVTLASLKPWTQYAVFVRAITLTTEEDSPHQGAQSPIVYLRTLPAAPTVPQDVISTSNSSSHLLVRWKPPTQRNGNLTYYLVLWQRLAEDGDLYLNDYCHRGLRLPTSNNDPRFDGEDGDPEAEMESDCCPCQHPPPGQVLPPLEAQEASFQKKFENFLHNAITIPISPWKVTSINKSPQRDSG
Sequence of Insulin receptor-related protein (Homo sapiens) (P14616 747-1297 limits assumed): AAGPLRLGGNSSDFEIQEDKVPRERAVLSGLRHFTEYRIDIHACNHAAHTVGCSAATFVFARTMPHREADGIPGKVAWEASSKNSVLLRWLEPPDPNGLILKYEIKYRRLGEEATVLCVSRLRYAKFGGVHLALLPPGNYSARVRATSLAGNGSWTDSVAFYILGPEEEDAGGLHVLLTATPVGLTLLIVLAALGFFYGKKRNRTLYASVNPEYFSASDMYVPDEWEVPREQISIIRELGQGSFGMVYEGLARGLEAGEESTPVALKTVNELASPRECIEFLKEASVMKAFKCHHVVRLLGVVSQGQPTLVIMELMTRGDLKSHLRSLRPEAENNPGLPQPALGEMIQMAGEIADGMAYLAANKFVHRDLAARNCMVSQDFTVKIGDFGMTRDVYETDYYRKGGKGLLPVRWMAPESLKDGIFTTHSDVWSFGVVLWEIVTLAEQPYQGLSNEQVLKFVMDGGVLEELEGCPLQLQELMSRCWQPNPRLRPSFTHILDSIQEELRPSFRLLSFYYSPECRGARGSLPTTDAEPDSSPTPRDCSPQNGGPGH

Sequence of Serine/threonine-protein kinase pim-1 (Homo sapiens) (P11309 whole entry, looked up): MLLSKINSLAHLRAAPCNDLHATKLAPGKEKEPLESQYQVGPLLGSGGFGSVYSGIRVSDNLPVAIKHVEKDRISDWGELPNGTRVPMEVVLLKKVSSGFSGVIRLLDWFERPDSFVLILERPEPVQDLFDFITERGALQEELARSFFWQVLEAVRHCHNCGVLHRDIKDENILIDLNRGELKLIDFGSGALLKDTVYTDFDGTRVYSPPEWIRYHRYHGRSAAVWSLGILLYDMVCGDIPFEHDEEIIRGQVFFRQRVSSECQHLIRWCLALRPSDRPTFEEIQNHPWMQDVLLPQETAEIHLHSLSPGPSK
Sequence of Serine/threonine-protein kinase Chk2 (Homo sapiens) (O96017 whole entry): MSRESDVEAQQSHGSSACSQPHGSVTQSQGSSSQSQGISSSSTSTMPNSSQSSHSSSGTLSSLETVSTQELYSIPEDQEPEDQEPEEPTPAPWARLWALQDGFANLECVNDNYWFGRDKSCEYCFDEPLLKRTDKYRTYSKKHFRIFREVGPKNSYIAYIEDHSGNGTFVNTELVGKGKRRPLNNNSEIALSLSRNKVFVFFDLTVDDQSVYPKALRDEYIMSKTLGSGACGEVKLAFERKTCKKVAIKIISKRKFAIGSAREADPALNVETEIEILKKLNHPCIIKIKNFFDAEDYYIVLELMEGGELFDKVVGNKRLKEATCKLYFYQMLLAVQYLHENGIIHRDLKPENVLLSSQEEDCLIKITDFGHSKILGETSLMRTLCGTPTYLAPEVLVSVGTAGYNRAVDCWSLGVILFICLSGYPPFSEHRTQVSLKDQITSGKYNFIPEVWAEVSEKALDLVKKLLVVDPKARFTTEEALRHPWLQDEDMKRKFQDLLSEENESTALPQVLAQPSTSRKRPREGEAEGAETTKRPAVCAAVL
Sequence of Mitogen-activated protein kinase kinase kinase 9 (Homo sapiens) (P80192 whole entry, looked up): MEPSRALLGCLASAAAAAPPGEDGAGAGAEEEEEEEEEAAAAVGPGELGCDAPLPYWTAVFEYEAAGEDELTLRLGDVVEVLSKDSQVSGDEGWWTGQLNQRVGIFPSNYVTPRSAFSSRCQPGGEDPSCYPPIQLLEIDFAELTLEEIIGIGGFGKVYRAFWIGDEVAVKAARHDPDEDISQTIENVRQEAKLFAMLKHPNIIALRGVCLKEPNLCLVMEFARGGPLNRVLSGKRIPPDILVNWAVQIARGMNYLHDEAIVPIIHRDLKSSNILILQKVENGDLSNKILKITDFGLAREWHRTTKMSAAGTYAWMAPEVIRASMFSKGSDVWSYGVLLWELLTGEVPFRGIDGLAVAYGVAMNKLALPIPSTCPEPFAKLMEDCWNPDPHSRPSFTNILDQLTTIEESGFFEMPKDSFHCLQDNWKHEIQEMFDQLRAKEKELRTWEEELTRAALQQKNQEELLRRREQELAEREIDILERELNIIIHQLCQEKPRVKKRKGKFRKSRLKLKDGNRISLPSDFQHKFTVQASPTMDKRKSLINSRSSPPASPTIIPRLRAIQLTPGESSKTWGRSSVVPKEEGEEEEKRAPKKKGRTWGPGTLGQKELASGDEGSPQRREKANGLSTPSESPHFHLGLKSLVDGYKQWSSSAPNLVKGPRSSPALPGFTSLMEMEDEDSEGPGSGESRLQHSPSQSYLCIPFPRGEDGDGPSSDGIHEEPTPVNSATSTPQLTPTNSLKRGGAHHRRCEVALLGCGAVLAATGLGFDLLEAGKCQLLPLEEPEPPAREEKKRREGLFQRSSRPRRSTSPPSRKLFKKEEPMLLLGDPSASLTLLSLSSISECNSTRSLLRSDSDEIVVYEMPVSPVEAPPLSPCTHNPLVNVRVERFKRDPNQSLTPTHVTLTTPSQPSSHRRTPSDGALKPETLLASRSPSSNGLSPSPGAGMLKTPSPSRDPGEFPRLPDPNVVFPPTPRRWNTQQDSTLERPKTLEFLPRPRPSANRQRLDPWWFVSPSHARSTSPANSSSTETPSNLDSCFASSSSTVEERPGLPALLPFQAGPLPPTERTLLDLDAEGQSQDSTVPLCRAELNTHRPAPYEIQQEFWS

C[C@@H](N)[C@H]1CC[C@H](C(=O)Nc2ccncc2)CC1
residual activity [1]: 81%
residual activity [2]: 90%
residual activity [3]: 94%
residual activity [4]: 93%

CC1=C(C(=O)Nc2cc3cn[nH]c3cc2F)C(c2ccc(C(F)(F)F)cc2)CC(=O)N1 (stereo unspecified)
inhibition [5]: 51%
residual activity [6]: 131%
residual activity [7]: 82%
inhibition [8]: 106%

O=S(=O)(c1cccc2cnccc12)N1CCCNCC1 [FASUDIL]
residual activity [1]: 120%
residual activity [2]: 56%
residual activity [3]: 84%
residual activity [4]: 34%

Cc1cncc2cccc(S(=O)(=O)N3CCCNC[C@@H]3C)c12
inhibition [5]: 51%
residual activity [7]: 84%

CCn1c(-c2nonc2N)nc2cnc(Oc3cccc(NC(=O)c4ccc(OCCN5CCOCC5)cc4)c3)cc21 [GSK-269962A]
residual activity [6]: 24%
inhibition [8]: 61%

Reference: ChEMBL document CHEMBL5705888, “Substrate specificity and inhibitors of LRRK2, a protein kinase mutated in Parkinson's disease” (Biochem J, 2009)
